Experiment [1] concerns Nucleic Acid. As to the kind of experiment: Binding affinity to Escherichia coli 23S rRNA U2506 assessed as degree of protection against CMCT at 5 uM by Chemical footprinting analysis relative to control. The experiment is classed as nucleic-acid assay. The essentials: (§1)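 Ribosomes came from E. coli MRE600 grown in LB, lysed and purified on sucrose gradients. They were incubated with drug at 5 or 50 μM and then modified with CMCT. Read-out was primer extension with a Cy5-labeled primer, gel electrophoresis and laser scanning. Band intensity with drug is given relative to no-drug control, after subtracting background from unmodified samples (1.00 = no protection, 0 = full protection). Values are means of at least two experiments.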

The subject of experiment [2] is Nucleic Acid. The experiment can be described thus: Binding affinity to Escherichia coli 23S rRNA U2585 assessed as degree of protection against CMCT at 50 uM by Chemical footprinting analysis relative to control. The class given is nucleic-acid assay. The essentials: as §1
Experiment [3] concerns Nucleic Acid. The experiment can be described thus: Binding affinity to Escherichia coli 23S rRNA U2585 assessed as degree of protection against CMCT at 5 uM by Chemical footprinting analysis relative to control. The experiment is classed as nucleic-acid assay. In short, it runs like this:
as §1

In experiment [4] the test system is Nucleic Acid. The experiment can be described thus: Binding affinity to Escherichia coli 23S rRNA U2506 assessed as degree of protection against CMCT at 50 uM by Chemical footprinting analysis relative to control. The experiment is classed as nucleic-acid assay. In short, it runs like this:
as §1

The subject of the next experiment is Bacillus subtilis. As to the kind of experiment: Antibacterial activity against Bacillus subtilis 168 after 12 hrs by microtitre plate reader. The class given is functional. As to conditions: Bacillus subtilis, 168, 12 h. The essentials: (§2)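 Microtiter broth dilution. Media: E. coli AS19 in LB; B. subtilis 168 in 25% BHI/75% LB/0.05% Tween; L. innocua in 50% BHI/50% LB. Overnight cultures started from single colonies were diluted to OD450 0.01 and mixed 1:1 with 2-fold drug dilutions (0.125–32 μg/mL). Growth was read as OD450. MIC is the lowest concentration giving complete growth inhibition (E. coli read at 24 h).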

The subject of a further experiment is Listeria innocua. The experiment can be described thus: Antibacterial activity against Listeria innocua after 24 hrs by microtitre plate reader. The class given is functional. In short, it runs like this: as §2
The test system of another experiment is Escherichia coli. As to the kind of experiment: Antibacterial activity against Escherichia coli AS19 after 24 hrs by microtitre plate reader. The experiment is classed as functional. As to conditions: AS19, 24 h. The essentials: as §2

In brackets after ≈: the same amount, converted by molar mass.

On to `C=C[C@]1(C)C[C@@H](OC(=O)Cn2cc(COCn3cnc4c(N)ncnc43)nn2)[C@]2(C)[C@H](C)CC[C@]3(CCC(=O)[C@H]32)[C@@H](C)[C@@H]1O`, for which the Ratio with Nucleic Acid [1] stood at 0.21; in the experiment on Nucleic Acid [2], 0.22; in the experiment on Nucleic Acid [3] it was 0.37; in the experiment with Nucleic Acid [4], 0.06. Further, the MIC in the experiment on Bacillus subtilis, in the experiment on Listeria innocua and in the experiment on Escherichia coli was greater than 32 µg/mL each time.
Take `C=C[C@]1(C)C[C@@H](OC(=O)CSCCN(CC)CC)[C@]2(C)[C@H](C)CC[C@]3(CCC(=O)[C@H]32)[C@@H](C)[C@@H]1O` [TIAMULIN]: the Ratio is 0.07 in the experiment on Nucleic Acid [1], 0.5 in the experiment on Nucleic Acid [2], 0.54 with Nucleic Acid [3] and 0.03 with Nucleic Acid [4]. For the same compound, the MIC against Bacillus subtilis was greater than 32 µg/mL; against Listeria innocua, greater than 32 µg/mL; in the experiment on Escherichia coli it was 0.5 µg/mL (≈ 1.01 µM).
In the case of `C=C[C@]1(C)C[C@@H](OC(=O)Cn2cc(COCn3cc(C)c(=O)[nH]c3=O)nn2)[C@]2(C)[C@H](C)CC[C@]3(CCC(=O)[C@H]32)[C@@H](C)[C@@H]1O`, the Ratio came to 0.23 in the experiment on Nucleic Acid [1], 0.22 in the experiment with Nucleic Acid [2], 0.37 in the experiment on Nucleic Acid [3] and 0.07 in the experiment on Nucleic Acid [4]. The MIC against Bacillus subtilis, with Listeria innocua and against Escherichia coli was greater than 32 µg/mL each time.
Consider `C=C[C@]1(C)C[C@@H](OC(=O)Cn2nncc2CCCn2cnc3c(N)ncnc32)[C@]2(C)[C@H](C)CC[C@]3(CCC(=O)[C@H]32)[C@@H](C)[C@@H]1O`, for which the Ratio worked out at 0.09 in the experiment with Nucleic Acid [1], 0.16 in the experiment with Nucleic Acid [2], 0.19 in the experiment on Nucleic Acid [3] and 0.04 with Nucleic Acid [4]. Also, the MIC against Bacillus subtilis is greater than 32 µg/mL; against Listeria innocua it was greater than 32 µg/mL; against Escherichia coli, 16 µg/mL (≈ 26.5 µM).
As to `C=C[C@]1(C)C[C@@H](OC(=O)Cn2cc(COCCn3cc(C)c(=O)[nH]c3=O)nn2)[C@]2(C)[C@H](C)CC[C@]3(CCC(=O)[C@H]32)[C@@H](C)[C@@H]1O`, the Ratio turned out to be 0.28 in the experiment with Nucleic Acid [1], 0.24 in the experiment with Nucleic Acid [2], 0.43 in the experiment with Nucleic Acid [3] and 0.08 in the experiment on Nucleic Acid [4]. For the same compound, the results for the MIC against Bacillus subtilis, in the experiment with Listeria innocua and with Escherichia coli were greater than 32 µg/mL, greater than 32 µg/mL and no less than 32 µg/mL, respectively.
For `C=C[C@]1(C)C[C@@H](OC(=O)Cn2cc(/C=C/Cn3cnc4c(N)ncnc43)nn2)[C@]2(C)[C@H](C)CC[C@]3(CCC(=O)[C@H]32)[C@@H](C)[C@@H]1O`, the Ratio came to 0.1 with Nucleic Acid [1], 0.16 in the experiment with Nucleic Acid [2], 0.29 in the experiment on Nucleic Acid [3] and 0.05 in the experiment with Nucleic Acid [4]. In addition, the MIC in the experiment on Bacillus subtilis is 16 µg/mL (≈ 26.5 µM); against Listeria innocua it was greater than 32 µg/mL; against Escherichia coli it was 8 µg/mL (≈ 13.3 µM).
Consider `C=C[C@]1(C)C[C@@H](OC(=O)Cn2cc(-c3ccc(-n4cnc5c(N)ncnc54)cc3)nn2)[C@]2(C)[C@H](C)CC[C@]3(CCC(=O)[C@H]32)[C@@H](C)[C@@H]1O`, for which the Ratio with Nucleic Acid [1] came out at 0.18; in the experiment with Nucleic Acid [2], 0.22; with Nucleic Acid [3], 0.4; in the experiment on Nucleic Acid [4] it was 0.08. Further, the MIC in the experiment on Bacillus subtilis, with Listeria innocua and with Escherichia coli was greater than 32 µg/mL each time.
For the compound `C=C[C@]1(C)C[C@@H](OC(=O)Cn2cc(COCc3ccccc3)nn2)[C@]2(C)[C@H](C)CC[C@]3(CCC(=O)[C@H]32)[C@@H](C)[C@@H]1O`, the Ratio worked out at 0.3 with Nucleic Acid [1], 0.41 with Nucleic Acid [2], 0.5 in the experiment on Nucleic Acid [3] and 0.08 in the experiment on Nucleic Acid [4]. Besides, the MIC in the experiment with Bacillus subtilis, with Listeria innocua and in the experiment with Escherichia coli was greater than 32 µg/mL each time.
With `C=C[C@]1(C)C[C@@H](OC(=O)Cn2cc(/C=C/Cn3cc(C)c(=O)[nH]c3=O)nn2)[C@]2(C)[C@H](C)CC[C@]3(CCC(=O)[C@H]32)[C@@H](C)[C@@H]1O`, the Ratio in the experiment on Nucleic Acid [1] was found to be 0.18; with Nucleic Acid [2], 0.21; with Nucleic Acid [3], 0.39; in the experiment with Nucleic Acid [4], 0.06. Moreover, the MIC is greater than 32 µg/mL in the experiment with Bacillus subtilis, greater than 32 µg/mL against Listeria innocua and no less than 32 µg/mL in the experiment with Escherichia coli.
Take `C=C[C@]1(C)C[C@@H](OC(=O)CSC(C)(C)CNC(=O)[C@H](N)C(C)C)[C@]2(C)[C@H](C)CC[C@]3(CCC(=O)[C@H]32)[C@@H](C)[C@@H]1O` [VALNEMULIN]: the Ratio in the experiment with Nucleic Acid [1] is 0.05; in the experiment on Nucleic Acid [2] it was 0.16; with Nucleic Acid [3] it was 0.15; in the experiment on Nucleic Acid [4], 0.04. The MIC was 2 µg/mL (≈ 3.54 µM) in the experiment with Bacillus subtilis, 1 µg/mL (≈ 1.77 µM) with Listeria innocua and less than 0.125 µg/mL with Escherichia coli.
For `C=C[C@]1(C)C[C@@H](OC(=O)Cn2cc(-c3cccc(-n4cnc5c(N)ncnc54)c3)nn2)[C@]2(C)[C@H](C)CC[C@]3(CCC(=O)[C@H]32)[C@@H](C)[C@@H]1O`, the Ratio in the experiment with Nucleic Acid [1] came to 0.06; in the experiment on Nucleic Acid [2], 0.07; in the experiment on Nucleic Acid [3] it was 0.1; in the experiment on Nucleic Acid [4], 0.06. In addition, the MIC is 8 µg/mL (≈ 12.5 µM) against Bacillus subtilis, greater than 32 µg/mL in the experiment with Listeria innocua and 1 µg/mL (≈ 1.57 µM) in the experiment on Escherichia coli.
Consider `C=C[C@]1(C)C[C@@H](OC(=O)Cn2cc(C[C@@H]3[C@H](O)[C@@H](CO)O[C@H]3n3ccc(=O)[nH]c3=O)nn2)[C@]2(C)[C@H](C)CC[C@]3(CCC(=O)[C@H]32)[C@@H](C)[C@@H]1O`, for which the Ratio in the experiment with Nucleic Acid [1] is 0.31; in the experiment on Nucleic Acid [2], 0.26; in the experiment with Nucleic Acid [3], 0.46; in the experiment on Nucleic Acid [4] it was 0.09. Further, the MIC with Bacillus subtilis, in the experiment with Listeria innocua and in the experiment with Escherichia coli was greater than 32 µg/mL each time.
With `C=C[C@]1(C)C[C@@H](OC(=O)Cn2ccnn2)[C@]2(C)[C@H](C)CC[C@]3(CCC(=O)[C@H]32)[C@@H](C)[C@@H]1O`, the Ratio in the experiment with Nucleic Acid [1] came out at 0.48; in the experiment on Nucleic Acid [2] it was 0.42; in the experiment on Nucleic Acid [3] it was 0.66; in the experiment on Nucleic Acid [4], 0.18. In addition, the MIC against Bacillus subtilis was greater than 32 µg/mL; against Listeria innocua, greater than 32 µg/mL; with Escherichia coli, 16 µg/mL (≈ 37.2 µM).
For `C=C[C@]1(C)C[C@@H](OC(=O)Cn2cc(CCCn3cnc4c(N)ncnc43)nn2)[C@]2(C)[C@H](C)CC[C@]3(CCC(=O)[C@H]32)[C@@H](C)[C@@H]1O`, the Ratio in the experiment with Nucleic Acid [1] was found to be 0.13; in the experiment on Nucleic Acid [2], 0.17; with Nucleic Acid [3] it was 0.23; in the experiment with Nucleic Acid [4], 0.05. For the same compound, the MIC was greater than 32 µg/mL against Bacillus subtilis, greater than 32 µg/mL against Listeria innocua and 8 µg/mL (≈ 13.2 µM) against Escherichia coli.
As to `C=C[C@]1(C)C[C@@H](OC(=O)CO)[C@]2(C)[C@H](C)CC[C@]3(CCC(=O)[C@@H]32)[C@@H](C)[C@@H]1O` [PLEUROMUTILIN], the Ratio with Nucleic Acid [1] amounted to 0.28; with Nucleic Acid [2], 0.8; in the experiment on Nucleic Acid [3], 0.89; in the experiment on Nucleic Acid [4] it was 0.08. For the same compound, the MIC with Bacillus subtilis is 32 µg/mL (≈ 84.5 µM); against Listeria innocua it was greater than 32 µg/mL; against Escherichia coli it was 1 µg/mL (≈ 2.64 µM).

As usually defined, the MIC is the smallest concentration in the dilution series that meets the test's criterion for growth inhibition. Low values mean inhibition by little substance, high ones a need for much substance.

Source of the values: ChEMBL document CHEMBL2086327, “A click chemistry approach to pleuromutilin derivatives, part 2: conjugates with acyclic nucleosides and their ribosomal binding and antibacterial activity” (2012).
